From PubChem BioAssay
Activity calls are given as the source filed them.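 Rule for the calls, unless noted: active = mean duplicate potentiation above the buffer control mean plus 5 SD of buffer wells; inactive = the rest.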

Each molecule was assayed against Potassium voltage-gated channel subfamily KQT member 2 (Rattus norvegicus) (UniProt O88943) (assay: rat KCNQ2 channel potentiation, selectivity assay for KCNQ1 potentiator project, KCNQ2-CHO-K1 cells (AID 493009;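 note: assay conditions were tuned for KCNQ1 rather than KCNQ2 modulators; signal is max minus min fluorescence divided by baseline after thallium stimulus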)). Details: FluxOR thallium flux fluorescence, at 10 µM; hits give high values, scaled: buffer 0, activator control 100.
Sequence of Potassium voltage-gated channel subfamily KQT member 2 (Rattus norvegicus) (O88943 whole entry, looked up): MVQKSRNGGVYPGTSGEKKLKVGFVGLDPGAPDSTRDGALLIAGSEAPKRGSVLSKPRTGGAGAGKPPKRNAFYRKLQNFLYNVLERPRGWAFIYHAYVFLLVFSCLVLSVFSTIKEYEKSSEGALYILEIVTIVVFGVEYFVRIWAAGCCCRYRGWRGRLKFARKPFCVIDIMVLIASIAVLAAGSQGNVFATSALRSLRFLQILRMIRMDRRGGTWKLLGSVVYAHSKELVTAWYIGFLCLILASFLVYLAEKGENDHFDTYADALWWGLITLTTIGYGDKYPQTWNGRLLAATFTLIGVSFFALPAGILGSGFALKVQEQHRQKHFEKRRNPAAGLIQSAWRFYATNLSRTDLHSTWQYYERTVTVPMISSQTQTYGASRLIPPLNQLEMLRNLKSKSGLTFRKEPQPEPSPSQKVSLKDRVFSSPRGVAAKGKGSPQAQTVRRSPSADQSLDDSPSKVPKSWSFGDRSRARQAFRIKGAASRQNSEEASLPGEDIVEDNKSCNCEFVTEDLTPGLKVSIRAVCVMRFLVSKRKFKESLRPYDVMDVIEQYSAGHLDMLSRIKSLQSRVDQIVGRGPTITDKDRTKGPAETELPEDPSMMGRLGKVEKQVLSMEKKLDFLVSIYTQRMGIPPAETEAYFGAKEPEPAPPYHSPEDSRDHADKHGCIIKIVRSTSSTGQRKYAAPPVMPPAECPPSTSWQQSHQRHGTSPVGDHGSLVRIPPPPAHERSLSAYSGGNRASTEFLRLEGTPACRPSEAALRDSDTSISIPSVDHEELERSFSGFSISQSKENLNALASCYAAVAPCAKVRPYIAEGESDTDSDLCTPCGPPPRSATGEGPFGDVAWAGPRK
For `O=S1(=O)Nc2c(ccc3cccnc23)-c2ccccc21`, the potentiation was 154% (active).
For `CC1(C)Cc2c(sc(/N=C/N3CCCCCC3)c2C#N)C(C)(C)N1`, the outcome was “inactive”.
With `COc1ccccc1CNCc1cccc(Oc2ccccc2)c1` the outcome was “inactive”.
In the case of `Fc1ccc(-c2csc(=S)[nH]2)cc1`, the potentiation is reported as 398% (active).
`Cc1ccccc1NC(=O)C(=O)NNC(=O)COc1ccc2ccccc2c1` was tested, and the potentiation was 300% (active).
For `Cc1ccc(Cn2ncc3c(NN)ncnc32)cc1`, the outcome was “inactive”.
`COc1cc(CNCCN2CCOCC2)ccc1OCc1ccc(Cl)cc1Cl` was tested, and the outcome was “inactive”.
With `COc1cnc(-c2ccccn2)nc1Oc1ccccc1Cl` the outcome was “inactive”.
For `CCc1ccc2[nH]c(C(=O)Nc3ccc(F)cc3Br)cc2c1`, the outcome was “inactive”.
With `O=C1NC(=S)S/C1=C\c1ccc2ccccc2c1` the potentiation was 218% (active).
For `Cc1ccc(OCc2n[nH]c(=S)n2-c2ccc(Br)cc2)cc1`, the potentiation was 146% (active).
For `CCN=C1SC(CC(=O)Nc2ccccc2OCC)C(=O)N1CC` (stereo not given), the outcome was “inactive”.
`Cc1nc(-c2nc(-c3c(C(=O)NNC(=O)c4ccc(Cl)cc4)noc3C)cs2)cs1` was tested, and the potentiation was 184% (active).
In the case of `CCOC(=O)C1=C(O)c2ccccc2C(=O)/C1=C\c1ccc(CC)cc1`, the potentiation is reported as 156% (active).
With `O=C(CNC(=O)C(c1ccccc1)c1ccccc1)N/N=C/c1ccc(O)cc1O` the outcome was “inactive”.
In the case of `C=CCn1c(O)c(N=NC(=S)Nc2cccc(C)c2)c2ccccc21`, the potentiation is reported as 286% (active).
With `O=[N+]([O-])c1cc(C(F)(F)F)ccc1Oc1cccnc1[N+](=O)[O-]` the outcome was “inactive”.
For `O=C(Nc1ccccc1F)C1C2C=CC3(O2)C1C(=O)N(c1cccnc1)C3C(=O)NC1CCCCC1` (stereo not given), the outcome was “inactive”.
In the case of `Cc1cccc(NC(=O)c2cccnc2)c1`, the outcome is reported as “inactive”.
`COC(=O)c1sc(NC(=S)NC(=O)c2ccccc2F)nc1C` was tested, and the outcome was “inactive”.
`CC(/C=C1\SC(=S)N(c2ccc(C(=O)O)cc2)C1=O)=C\c1ccccc1` was tested, and the outcome was “inactive”.
In the case of `NC(=O)CSc1nnc(-c2ccccc2Br)n1-c1cccc(C(F)(F)F)c1`, the outcome is reported as “inactive”.
In the case of `O=C(c1cccnc1)N1N=C2CCCCCC2C1(O)C(F)(F)F` (stereo not given), the outcome is reported as “inactive”.
With `CCOC(=O)C1(CC2CCCCO2)CCN(Cc2cc3ccccc3[nH]2)CC1` (stereo not given) the outcome was “inactive”.
For `O=C(NC(=S)NC1CCCCC1)c1ccc(Cl)cc1`, the potentiation was 390% (active).
`COC(=O)c1sc(NC(=S)NC(=O)c2ccc(C)cc2)nc1C` was tested, and the potentiation was 188% (active).
With `O=Cc1cc2ccccc2nc1SCCCF` the outcome was “inactive”.
`OCCCCNCc1ccc(OCc2ccc(Cl)cc2)cc1` was tested, and the potentiation was 332% (active).
`CC(=O)Nc1cccc(/C(C)=N/NC(=O)c2ccc(Cl)cc2Cl)c1` was tested, and the outcome was “inactive”.
In the case of `C/C(=N\NC(=S)Nc1ccc(C)cc1)c1cc2ccccc2o1`, the potentiation is reported as 169% (active).
`CCC1CCC2(CC1)NC(CO)(CO)CO2` (stereo not given) was tested, and the outcome was “inactive”.
In the case of `O=c1[nH]c(Nc2ccccc2)cc2cc(Br)ccc12`, the outcome is reported as “inactive”.
In the case of `CCCC(=O)Nc1cc(Cl)ccc1N1CCN(C(=O)CC)CC1`, the outcome is reported as “inactive”.
`Cn1c(O)c(N=Nc2nc(-c3ccccc3)cs2)c2ccccc21` was tested, and the potentiation was 677% (active).
For `Cc1ccc(-n2cccc2/C=C2\C(=N)N3N=C(C(C)C)SC3=NC2=O)cc1`, the outcome was “inactive”.
With `CC(=O)c1c(C)[nH]c(C(=O)OCc2nc3ccsc3c(=O)[nH]2)c1C` the outcome was “inactive”.
With `COc1cc(OC)cc(C(=O)NC(=S)N(Cc2ccccc2)C(C)C)c1` the potentiation was 380% (active).
For `COC(=O)c1cn(NC(=O)Cc2ccc(Cl)c(Cl)c2)c(=O)c2ccccc12`, the potentiation was 252% (active).
With `Cc1ccc(-c2csc3ncnc(SCc4ccc(C(=O)O)cc4)c23)cc1` the potentiation was 175% (active).
In the case of `CS(=O)(=O)N1CCC(C(=O)Nc2ccc(OCc3ccccc3)cc2)CC1`, the outcome is reported as “inactive”.

These molecules were tested against Potassium voltage-gated channel subfamily KQT member 1 (Homo sapiens) (UniProt P51787) (assay: KCNQ1 channel current potentiators, confirmation, orthogonal assay for KCNQ1 potentiator project, IonWorks patch clamp, KCNQ1-CHO cells (AID 493184;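 active = current rise at least 3 SD above the untreated control mean in each of two repeat wells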;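 for current potentiation: percent change of the same well's current before compound addition so 0% = no change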)). Details: automated patch clamp current, at 10 µM; hits give high values.
Sequence of Potassium voltage-gated channel subfamily KQT member 1 (Homo sapiens) (P51787 whole entry, looked up): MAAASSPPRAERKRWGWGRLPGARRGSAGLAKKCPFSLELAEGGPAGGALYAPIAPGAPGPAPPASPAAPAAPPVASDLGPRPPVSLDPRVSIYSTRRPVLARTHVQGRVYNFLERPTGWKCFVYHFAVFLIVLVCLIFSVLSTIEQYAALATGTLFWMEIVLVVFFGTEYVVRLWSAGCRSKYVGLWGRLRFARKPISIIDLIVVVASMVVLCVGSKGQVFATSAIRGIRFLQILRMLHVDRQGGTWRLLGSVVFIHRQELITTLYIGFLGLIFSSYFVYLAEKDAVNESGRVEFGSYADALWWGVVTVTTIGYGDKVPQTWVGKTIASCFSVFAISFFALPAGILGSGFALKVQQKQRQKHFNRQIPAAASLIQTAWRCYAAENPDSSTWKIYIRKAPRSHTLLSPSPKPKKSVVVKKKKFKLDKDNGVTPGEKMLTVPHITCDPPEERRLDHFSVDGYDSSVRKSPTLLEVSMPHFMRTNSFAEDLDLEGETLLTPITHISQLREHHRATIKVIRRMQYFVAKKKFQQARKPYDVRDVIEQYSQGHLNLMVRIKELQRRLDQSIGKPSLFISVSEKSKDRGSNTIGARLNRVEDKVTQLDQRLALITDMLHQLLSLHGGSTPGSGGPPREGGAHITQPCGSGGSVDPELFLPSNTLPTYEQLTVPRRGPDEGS
In short: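 Assay system – CHO cells carrying KCNQ1 · Medium – pH 7.4 external bath · Probe or stimulus – depolarizing pulse to +40 mV from -90 mV · Compound dosing – one dose, 10 µM final · Measured by – automated perforated-patch electrophysiology · Measure – % potentiation of steady-state current relative to pre-compound · Repeats – two replicates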
In the case of `O=S1(=O)Nc2c(ccc3cccnc23)-c2ccccc21`, the outcome is reported as “inactive”.
In the case of `CC1(C)Cc2c(sc(/N=C/N3CCCCCC3)c2C#N)C(C)(C)N1`, the outcome is reported as “inactive”.
In the case of `COc1ccccc1CNCc1cccc(Oc2ccccc2)c1`, the outcome is reported as “inactive”.
With `Fc1ccc(-c2csc(=S)[nH]2)cc1` the outcome was “inactive”.
In the case of `Cc1ccccc1NC(=O)C(=O)NNC(=O)COc1ccc2ccccc2c1`, the outcome is reported as “inactive”.
For `Cc1ccc(Cn2ncc3c(NN)ncnc32)cc1`, the outcome was “inactive”.
With `COc1cc(CNCCN2CCOCC2)ccc1OCc1ccc(Cl)cc1Cl` the outcome was “inactive”.
`COc1cnc(-c2ccccn2)nc1Oc1ccccc1Cl` was tested, and the outcome was “inactive”.
For `CCc1ccc2[nH]c(C(=O)Nc3ccc(F)cc3Br)cc2c1`, the outcome was “inactive”.
`O=C1NC(=S)S/C1=C\c1ccc2ccccc2c1` was tested, and the outcome was “inactive”.
For `Cc1ccc(OCc2n[nH]c(=S)n2-c2ccc(Br)cc2)cc1`, the outcome was “inactive”.
`CCN=C1SC(CC(=O)Nc2ccccc2OCC)C(=O)N1CC` (stereo not given) was tested, and the outcome was “inactive”.
With `Cc1nc(-c2nc(-c3c(C(=O)NNC(=O)c4ccc(Cl)cc4)noc3C)cs2)cs1` the outcome was “inactive”.
In the case of `CCOC(=O)C1=C(O)c2ccccc2C(=O)/C1=C\c1ccc(CC)cc1`, the outcome is reported as “inactive”.
In the case of `O=C(CNC(=O)C(c1ccccc1)c1ccccc1)N/N=C/c1ccc(O)cc1O`, the outcome is reported as “inactive”.
For `C=CCn1c(O)c(N=NC(=S)Nc2cccc(C)c2)c2ccccc21`, the outcome was “inactive”.
With `O=[N+]([O-])c1cc(C(F)(F)F)ccc1Oc1cccnc1[N+](=O)[O-]` the outcome was “inactive”.
With `O=C(Nc1ccccc1F)C1C2C=CC3(O2)C1C(=O)N(c1cccnc1)C3C(=O)NC1CCCCC1` (stereo not given) the outcome was “inactive”.
For `Cc1cccc(NC(=O)c2cccnc2)c1`, the outcome was “inactive”.
With `COC(=O)c1sc(NC(=S)NC(=O)c2ccccc2F)nc1C` the outcome was “inactive”.
`CC(/C=C1\SC(=S)N(c2ccc(C(=O)O)cc2)C1=O)=C\c1ccccc1` was tested, and the outcome was “inactive”.
`NC(=O)CSc1nnc(-c2ccccc2Br)n1-c1cccc(C(F)(F)F)c1` was tested, and the outcome was “inactive”.
In the case of `O=C(c1cccnc1)N1N=C2CCCCCC2C1(O)C(F)(F)F` (stereo not given), the outcome is reported as “inactive”.
For `CCOC(=O)C1(CC2CCCCO2)CCN(Cc2cc3ccccc3[nH]2)CC1` (stereo not given), the outcome was “inactive”.
In the case of `O=C(NC(=S)NC1CCCCC1)c1ccc(Cl)cc1`, the outcome is reported as “inactive”.
With `COC(=O)c1sc(NC(=S)NC(=O)c2ccc(C)cc2)nc1C` the outcome was “inactive”.
`O=Cc1cc2ccccc2nc1SCCCF` was tested, and the outcome was “inactive”.
With `OCCCCNCc1ccc(OCc2ccc(Cl)cc2)cc1` the outcome was “inactive”.
With `CC(=O)Nc1cccc(/C(C)=N/NC(=O)c2ccc(Cl)cc2Cl)c1` the outcome was “inactive”.
For `C/C(=N\NC(=S)Nc1ccc(C)cc1)c1cc2ccccc2o1`, the outcome was “inactive”.
`CCC1CCC2(CC1)NC(CO)(CO)CO2` (stereo not given) was tested, and the outcome was “inactive”.
In the case of `O=c1[nH]c(Nc2ccccc2)cc2cc(Br)ccc12`, the outcome is reported as “inactive”.
For `CCCC(=O)Nc1cc(Cl)ccc1N1CCN(C(=O)CC)CC1`, the outcome was “inactive”.
For `Cn1c(O)c(N=Nc2nc(-c3ccccc3)cs2)c2ccccc21`, the outcome was “inactive”.
With `Cc1ccc(-n2cccc2/C=C2\C(=N)N3N=C(C(C)C)SC3=NC2=O)cc1` the current potentiation was 36% (active).
In the case of `CC(=O)c1c(C)[nH]c(C(=O)OCc2nc3ccsc3c(=O)[nH]2)c1C`, the outcome is reported as “inactive”.
`COc1cc(OC)cc(C(=O)NC(=S)N(Cc2ccccc2)C(C)C)c1` was tested, and the outcome was “inactive”.
In the case of `COC(=O)c1cn(NC(=O)Cc2ccc(Cl)c(Cl)c2)c(=O)c2ccccc12`, the outcome is reported as “inactive”.
For `Cc1ccc(-c2csc3ncnc(SCc4ccc(C(=O)O)cc4)c23)cc1`, the outcome was “inactive”.
In the case of `CS(=O)(=O)N1CCC(C(=O)Nc2ccc(OCc3ccccc3)cc2)CC1`, the outcome is reported as “inactive”.
